Like-named read-outs stand apart in the source and are kept apart here.

Data on nine compounds can be found in publication PMC6660019 (ACS catalysis, 2019).

The target of assay [1] is T1, LmbB2 (Streptomyces lincolnensis, UniProt Q54355). The assay can be described thus: EPR analysis of the ferrous LmbB2-nitrosyl. Particulars: 20 mM ligand; for EPR spectroscopic change compared with E-NO· alone: negative controls; for gave (average g value) of E-NO· complex after addition of ligand: 50 K, E-NO· alone gave = 2.030. In a few lines: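 His6-tagged LmbB2 expressed in E. coli BL21(DE3) with δ-aminolevulinic acid and ferrous ammonium sulfate, then Ni-affinity purified. 200 µM argon-saturated enzyme reduced anaerobically with 1 mM sodium dithionite, then exposed to excess NO from diethylamine NONOate in a sealed O2-free vial. Phenolic ligands added at 20 mM final. Samples frozen in liquid nitrogen. X-band EPR at 9.4 GHz, 100 kHz modulation, 50 K, 0.05 mW.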

Assay [2] addresses T1, LmbB2. The assay is classed as biochemical.
The target of assay [3] is T1, LmbB2. The assay is described as follows: Isothermal titration calorimetry. It counts as binding. On the technique in general: In ITC the heat of successive injections is recorded.
Assay [4] deals with T1, LmbB2. The assay is described as follows: Oxygen production. The assay is classed as biochemical. Particulars: substrate concentration exceeding 200 µM, 1 mM H2O2.
Assay [5] concerns the target T1, LmbB2. The assay can be described thus: LmbB2 catalytic reaction with H2O2, product analysis by HPLC. It counts as biochemical. Particulars: after normalizing for the percentage of substrate conversion.
Setting [6] is: ^18O-enriched H2O2 (≥ 90% ^18O), normal water.
[7] abbreviates: ^18O-enriched water (88% ^18O), normal H2O2.
The mark [8] stands for this setting: ^18O-enriched water (88% ^18O), normal H2O2, listed as Tyrosine.
Where [9] appears, read: ITC, 100 mM KPi, 50 mM NaCl, pH 8, 20 °C.
[10] abbreviates: ^18O-enriched H2O2 (≥ 90% ^18O), normal water, listed as 3-Fluoro-L-tyrosiTane.
The mark [11] stands for this setting: ^18O-enriched water (88% ^18O), normal H2O2, listed as 3-Fluoro-L-tyrosiTane.

`CC(C)(C)OC(=O)N[C@@H](Cc1ccc(O)cc1)C(=O)O` [N-boc-L-tyrosine]: on LmbB2 [1], the “EPR spectroscopic change compared with E-NO· alone” value was “no significant EPR spectroscopic change”.

As usually defined, the Kd is a measure of binding affinity in units of concentration. Read a high Kd as weaker binding. As for `N[C@@H](Cc1ccc(O)cc1)C(=O)O` [compound 1, L-tyrosine], the “Hydroxylation product ^16O/^16O” value on LmbB2 [2] (setting [6]) is 7.2 ± 0.3%; on LmbB2 [2] (setting [7]) it was 87.7%; on LmbB2 [2] (setting [8]) it was 87.7 ± 0.9%. Moreover, the “Hydroxylation product ^16O/^18O” value at LmbB2 [2] (setting [6]) is “over 90%”; at LmbB2 [2] (^18O-enriched H2O2 (≥ 90% ^18O), normal water, listed as Tyrosine), 92.8 ± 0.3%; on LmbB2 [2] (setting [7]), 11.2%; on LmbB2 [2] (setting [8]) it was 11.2 ± 0.8%. At LmbB2 [2] (setting [7]), the “Hydroxylation product ^18O/^18O” value was 1.0 ± 0.1%. At LmbB2 [3], this compound yielded a Kd of 1.35 ± 0.03 µM. Further, the “gave (average g value) of E-NO· complex after addition of ligand” value (“gave (average g value) of E-NO· complex” below) at LmbB2 [1] turned out to be 2.027. For the same compound, the “rate of oxygen formation” value at LmbB2 [4] is given as “zero”.

At LmbB2 [3], `N[C@@H](Cc1ccccc1)C(=O)O` [compound 2, L-phenylalanine] came in with a Kd of 318 ± 8 µM. At LmbB2 [1], the “gave (average g value) of E-NO· complex” value stood at 2.027.

Regarding `COc1ccc(C[C@H](N)C(=O)O)cc1` [compound 3, O-methyl-L-tyrosine], at LmbB2 [3] (setting [9]), the Kd came to 1290 ± 140 µM. For the same compound, the “gave (average g value) of E-NO· complex” value on LmbB2 [1] turned out to be 2.026.

With `N[C@@H](Cc1ccc(O)c([N+](=O)[O-])c1)C(=O)O` [compound 4, 3-nitro-L-tyrosine], at LmbB2 [3] (setting [9]), the KD result was “no detectable thermal change”.

`N[C@@H](Cc1ccc(O)c(F)c1)C(=O)O` [compound 5, 3-fluoro-L-tyrosine]: on LmbB2 [2] (setting [6]), the “Dehalogenation and Hydroxylation product (1a) ^16O/^16O” value was 30.3 ± 1.0%; the “Dehalogenation and Hydroxylation product (1a) ^16O/^18O” value worked out at 69.7%; the “Hydroxylation product ^16O/^16O” value is recorded as 15.5 ± 0.2%; the “Hydroxylation product ^16O/^18O” value is recorded as 84.5%. Besides, at LmbB2 [2] (setting [10]), the “Dehalogenation and Hydroxylation product (1a) ^16O/^18O” value came out at 69.7 ± 1.0%; the “Hydroxylation product ^16O/^18O” value amounted to 84.5 ± 0.2%. On LmbB2 [2] (setting [7]), the “Dehalogenation and Hydroxylation product (1a) ^16O/^16O” value worked out at 36.2%; the “Dehalogenation and Hydroxylation product (1a) ^16O/^18O” value is listed as 51.5%; the “Dehalogenation and Hydroxylation product (1a) ^18O/^18O” value was 12.3%; the “Hydroxylation product ^16O/^16O” value turned out to be 57.3%. Further, at LmbB2 [2] (setting [7]), the “Hydroxylation product ^16O/^18O” value is given as 35.8% and the “Hydroxylation product ^18O/^18O” value worked out at 6.9%. Moreover, at LmbB2 [2] (setting [11]), the “Dehalogenation and Hydroxylation product (1a) ^16O/^16O” value came to 36.2 ± 0.9%; the “Dehalogenation and Hydroxylation product (1a) ^16O/^18O” value came out at 51.5 ± 0.7%; the “Dehalogenation and Hydroxylation product (1a) ^18O/^18O” value is 12.3 ± 1.2%; the “Hydroxylation product ^16O/^16O” value is given as 57.3 ± 1.6%. Moreover, on LmbB2 [2] (setting [11]), the “Hydroxylation product ^16O/^18O” value was 35.8 ± 1.6% and the “Hydroxylation product ^18O/^18O” value is given as 6.9 ± 0.7%. Also, the “ratio of 1a formation among substrates 5, 6 and 7” value (“ratio” for short) on LmbB2 [5] was 4.5. Further, binding at LmbB2 [3] was put at a Kd of 22.2 ± 1.1 µM. The “binding affinity weaker than the native substrate” value at LmbB2 [3] (KD of analog versus L-tyrosine (1)) was “around 16 fold”. For the same compound, the “rate of oxygen formation” value on LmbB2 [4] was roughly 10 min⁻¹.

In the case of `N[C@@H](Cc1ccc(O)c(Cl)c1)C(=O)O` [compound 6, 3-chloro-L-tyrosine], the “ratio” value at LmbB2 [5] came out at 1.3. In addition, binding at LmbB2 [3] was put at a Kd of 346 ± 2 µM.

Take `N[C@@H](Cc1ccc(O)c(I)c1)C(=O)O` [compound 7, 3-iodo-L-tyrosine]: the “ratio” value at LmbB2 [5] worked out at 1. At LmbB2 [3], this compound returned a Kd of 7820 ± 180 µM.

In the case of `Cc1ccc(O)cc1` [p-cresol], at LmbB2 [1], the “EPR spectroscopic change compared with E-NO· alone” value is listed as “no significant EPR spectroscopic change”.
